Experimental data taken from paper PMC8897208 (Acta Pharmaceutica Sinica. B, 2021).

Experiments:
SIRT6 [1] = target: T1, SIRT6 (Homo sapiens, UniProt Q8N6T7); experiment: In vitro nucleosome deacetylation assay; format: biochemical; details: 10 mmol/L, H3K9Ac and H3K18Ac, Western blot
In short: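 Nucleosomes were isolated from HeLa cells and deacetylated in vitro by SIRT6 in the presence of NAD+. H3K9Ac and H3K18Ac were detected by Western blot.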

SIRT6 [2] = target: T1, SIRT6; experiment: Fluor de Lys; format: biochemical
In short: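 Recombinant SIRT6 was expressed in E. coli BL21 in LB with 100 μg/mL ampicillin at 37 °C. Expression was induced with 0.5 mmol/L IPTG at OD600 0.8, then grown 18 h at 16 °C and purified by an earlier method.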

T1 sequence (Q8N6T7 whole entry): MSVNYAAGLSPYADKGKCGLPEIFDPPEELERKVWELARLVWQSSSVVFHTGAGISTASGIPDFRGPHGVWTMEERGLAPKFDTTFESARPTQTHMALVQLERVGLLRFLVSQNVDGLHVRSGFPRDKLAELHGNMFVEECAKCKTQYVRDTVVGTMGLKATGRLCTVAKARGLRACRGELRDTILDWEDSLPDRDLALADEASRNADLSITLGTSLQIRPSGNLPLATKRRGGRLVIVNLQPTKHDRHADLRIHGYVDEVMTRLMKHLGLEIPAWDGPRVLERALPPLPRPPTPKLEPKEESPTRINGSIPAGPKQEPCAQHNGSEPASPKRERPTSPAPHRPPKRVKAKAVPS

Structure (SMILES)	inhibition of SIRT6 deacetylation on nucleosomes (SIRT6 [1])	IC50 (SIRT6 [2]) [µM]	inhibition ratio at 50 μmol/L (SIRT6 [2]; FDL assay, substrate Ac-RHKK-Ac-AMC, 50 μmol/L compound) [%]
NC(=O)c1cccnc1 [nicotinamide, reference compound]	weak inhibition	–	–
Nc1nonc1-n1cc(C(=O)N/N=C/c2ccccc2O)nn1 [JYQ-1]	–	26.8	64.18
